Data from ChEMBL document CHEMBL1156300, “Identification of pyridazino[4,5-b]indolizines as selective PDE4B inhibitors” (Bioorg Med Chem Lett, 2010).

Key:
[1] = target: T1, 3',5'-cyclic-AMP phosphodiesterase 4B (Homo sapiens, UniProt Q07343); test: Displacement of [methyl-3H]rolipram from PDE4B3 expressed in CHO cells after 1 hr by scintillation counting; assay type: cell-based
[2] = target: T2, 3',5'-cyclic-AMP phosphodiesterase 4D (Homo sapiens, UniProt Q08499); test: Displacement of [methyl-3H]rolipram from PDE4D4 expressed in CHO cells after 1 hr by scintillation counting; assay type: cell-based
T2 sequence (Q08499 whole entry): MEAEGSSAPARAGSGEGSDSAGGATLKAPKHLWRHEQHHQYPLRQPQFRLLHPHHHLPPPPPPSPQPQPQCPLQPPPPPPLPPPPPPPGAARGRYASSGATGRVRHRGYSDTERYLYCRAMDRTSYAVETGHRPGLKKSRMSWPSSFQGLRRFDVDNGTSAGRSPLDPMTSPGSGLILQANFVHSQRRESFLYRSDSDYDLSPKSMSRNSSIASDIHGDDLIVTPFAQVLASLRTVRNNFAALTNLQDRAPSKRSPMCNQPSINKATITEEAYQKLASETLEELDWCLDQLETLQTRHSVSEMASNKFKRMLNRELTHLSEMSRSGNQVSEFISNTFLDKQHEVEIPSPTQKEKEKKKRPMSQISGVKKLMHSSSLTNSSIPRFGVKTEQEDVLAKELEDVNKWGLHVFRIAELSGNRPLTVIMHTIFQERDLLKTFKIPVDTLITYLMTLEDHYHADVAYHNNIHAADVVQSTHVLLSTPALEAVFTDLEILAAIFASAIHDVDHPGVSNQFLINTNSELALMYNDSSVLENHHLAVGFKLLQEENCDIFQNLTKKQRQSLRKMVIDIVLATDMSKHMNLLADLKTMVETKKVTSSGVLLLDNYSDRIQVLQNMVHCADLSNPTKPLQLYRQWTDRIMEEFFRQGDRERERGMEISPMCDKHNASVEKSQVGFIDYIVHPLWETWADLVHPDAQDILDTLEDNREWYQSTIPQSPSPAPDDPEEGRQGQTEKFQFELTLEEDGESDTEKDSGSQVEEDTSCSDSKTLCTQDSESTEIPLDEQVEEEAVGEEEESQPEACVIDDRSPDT

[3] = Selectivity ratio Ki for PDE4D4 to Ki for PDE4B3
How it was run: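 Ki ratio, PDE4D over PDE4B, from [3H]-rolipram displacement in CHO lysates expressing PDE4D4 or PDE4B3 (2.5 nM radioligand, 30 °C for 1 h, Cheng–Prusoff Ki).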

[4] = target: T1, 3',5'-cyclic-AMP phosphodiesterase 4B; test: Inhibition of PDE4B3 expressed in CHO cells assessed as isoproterenol-induced [125I]cAMP accumulation after 15 mins by scintillation counting; assay type: cell-based
[5] = target: T2, 3',5'-cyclic-AMP phosphodiesterase 4D; test: Inhibition of PDE4D4 expressed in CHO cells assessed as isoproterenol-induced [125I]cAMP accumulation after 15 mins by scintillation counting; assay type: cell-based
[6] = Inhibition of PDE1
[7] = Inhibition of PDE2
[8] = Inhibition of PDE3
[9] = Inhibition of PDE5
[10] = Inhibition of PDE6
[11] = Selectivity ratio of IC50 for PDE4A to IC50 for PDE4B3
[12] = Selectivity ratio of IC50 for PDE4C to IC50 for PDE4B3
[13] = target: Voltage-gated inwardly rectifying potassium channel KCNH2 (Homo sapiens, UniProt Q12809); test: Inhibition of human ERG
Sequence of Voltage-gated inwardly rectifying potassium channel KCNH2 (Q12809 whole entry): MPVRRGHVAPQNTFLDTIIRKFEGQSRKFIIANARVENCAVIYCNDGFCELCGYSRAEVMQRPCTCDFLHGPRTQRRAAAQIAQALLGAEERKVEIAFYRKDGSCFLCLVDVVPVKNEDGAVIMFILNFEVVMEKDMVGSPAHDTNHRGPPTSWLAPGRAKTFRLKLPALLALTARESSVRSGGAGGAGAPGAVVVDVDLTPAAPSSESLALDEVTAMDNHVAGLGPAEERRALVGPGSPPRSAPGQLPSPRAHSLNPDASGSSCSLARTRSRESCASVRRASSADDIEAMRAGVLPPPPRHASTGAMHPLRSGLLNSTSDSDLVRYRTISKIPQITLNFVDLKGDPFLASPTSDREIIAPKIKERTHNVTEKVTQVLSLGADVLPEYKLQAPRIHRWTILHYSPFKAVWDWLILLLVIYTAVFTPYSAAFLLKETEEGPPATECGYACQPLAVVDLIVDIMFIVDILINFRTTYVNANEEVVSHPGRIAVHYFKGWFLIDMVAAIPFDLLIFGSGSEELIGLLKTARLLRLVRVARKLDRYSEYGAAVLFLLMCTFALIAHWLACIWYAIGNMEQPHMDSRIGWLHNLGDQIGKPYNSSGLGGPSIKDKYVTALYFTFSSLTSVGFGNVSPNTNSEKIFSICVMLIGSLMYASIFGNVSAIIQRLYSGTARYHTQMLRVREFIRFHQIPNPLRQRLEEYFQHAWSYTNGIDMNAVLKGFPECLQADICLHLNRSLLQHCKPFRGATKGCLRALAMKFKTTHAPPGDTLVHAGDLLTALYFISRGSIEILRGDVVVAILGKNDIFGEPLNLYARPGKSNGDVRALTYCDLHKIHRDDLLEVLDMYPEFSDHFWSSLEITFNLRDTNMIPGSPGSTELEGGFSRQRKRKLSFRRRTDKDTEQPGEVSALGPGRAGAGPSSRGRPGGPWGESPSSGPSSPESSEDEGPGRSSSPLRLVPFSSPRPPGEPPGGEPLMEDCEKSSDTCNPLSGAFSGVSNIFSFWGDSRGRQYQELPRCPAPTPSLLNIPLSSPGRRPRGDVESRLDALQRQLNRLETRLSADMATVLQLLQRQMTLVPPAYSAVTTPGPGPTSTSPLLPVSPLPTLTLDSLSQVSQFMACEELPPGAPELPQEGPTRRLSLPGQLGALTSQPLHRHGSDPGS

T1 sequence (Q07343 whole entry): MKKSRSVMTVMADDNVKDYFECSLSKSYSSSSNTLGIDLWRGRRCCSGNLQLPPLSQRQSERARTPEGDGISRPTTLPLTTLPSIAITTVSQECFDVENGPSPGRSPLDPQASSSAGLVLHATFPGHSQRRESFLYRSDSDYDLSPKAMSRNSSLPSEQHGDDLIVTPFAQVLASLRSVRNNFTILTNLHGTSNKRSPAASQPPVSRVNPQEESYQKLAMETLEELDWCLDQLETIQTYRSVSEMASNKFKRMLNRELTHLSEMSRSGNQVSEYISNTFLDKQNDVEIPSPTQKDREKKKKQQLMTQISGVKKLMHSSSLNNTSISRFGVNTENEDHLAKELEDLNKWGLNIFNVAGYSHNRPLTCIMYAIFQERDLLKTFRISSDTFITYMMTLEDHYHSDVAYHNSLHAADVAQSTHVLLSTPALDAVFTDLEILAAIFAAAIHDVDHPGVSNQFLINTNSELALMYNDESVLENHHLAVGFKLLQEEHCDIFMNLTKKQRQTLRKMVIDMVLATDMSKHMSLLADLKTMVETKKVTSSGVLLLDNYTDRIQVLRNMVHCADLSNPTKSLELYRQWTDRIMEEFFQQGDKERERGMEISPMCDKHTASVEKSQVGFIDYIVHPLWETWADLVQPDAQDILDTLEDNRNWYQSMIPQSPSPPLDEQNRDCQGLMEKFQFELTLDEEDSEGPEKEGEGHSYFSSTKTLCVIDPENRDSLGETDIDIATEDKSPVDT

Ki [1] [µM]	Ki [2] [µM]	Ratio Ki [3]	SMILES	also measured
5.2	65	12	Cn1cccc1C(=O)N1CCN(CCCNc2nnc(-c3cccc(F)c3)c3c2cc2ccccn23)CC1	
0.413	19	46	O=C(c1cccnc1)N1CCN(CCCNc2nnc(-c3cccc(F)c3)c3c2cc2ccccn23)CC1	
2.01	14.2	7	Clc1cccc(-c2nnc(NCCCN3CCN(c4ncccn4)CC3)c3cc4ccccn4c23)c1	
0.241	18	75	O=C(c1ccccn1)N1CCN(CCCNc2nnc(-c3cccc(F)c3)c3c2cc2ccccn23)CC1	
4.44	51.2	12	Cc1cc2c(NCCCN3CCN(C(=O)c4ccnnc4)CC3)nnc(-c3cccc([N+](=O)[O-])c3)c2n1C	
14	61	4	O=C(C1CCCC1)N1CCN(CCCNc2nnc(-c3cccc(F)c3)c3c2cc2ccccn23)CC1	
4.3	54.4	13	Cc1cccc(-c2nnc(NCCCN3CCN(c4ncccn4)CC3)c3cc4ccccn4c23)c1	
52.2	> 100	> 2	Cc1cc2c(NCCCN3CCN(C(=O)c4ccncc4)CC3)nnc(-c3cccc([N+](=O)[O-])c3)c2n1C	
1	> 100	> 100	Cc1cc2c(NCCCN3CCN(C(=O)c4ncccn4)CC3)nnc(-c3cccc([N+](=O)[O-])c3)c2n1C	
5.08	> 100	> 20	Cc1cc2c(NCCCN3CCN(C(=O)c4ccno4)CC3)nnc(-c3cccc([N+](=O)[O-])c3)c2n1C	
1.9	> 100	> 53	CC(=O)N1CCN(CCCNc2nnc(-c3cccc(F)c3)c3c2cc2ccccn23)CC1	
1.44	17.5	12	Brc1cccc(-c2nnc(NCCCN3CCN(c4ncccn4)CC3)c3cc4ccccn4c23)c1	
0.222	12.7	57	Cc1cc2c(NCCCN3CCN(C(=O)c4cncs4)CC3)nnc(-c3cccc([N+](=O)[O-])c3)c2n1C	
2.6	59	23	c1ccc(-c2nnc(NCCCN3CCN(c4ncccn4)CC3)c3cc4ccccn4c23)cc1	IC50 [4]: 13.2 µM; IC50 [5]: > 100 µM
0.21	2.4	11	O=[N+]([O-])c1cccc(-c2nnc(NCCCN3CCN(c4ncccn4)CC3)c3cc4ccccn4c23)c1	

More lines, now with the values behind:

SMILES	Ki [1] [µM]	Ki [2] [µM]	Ratio Ki [3]	also measured
Cc1cc2c(NCCCN3CCN(C(=O)c4csnn4)CC3)nnc(-c3cccc([N+](=O)[O-])c3)c2n1C	0.977	48.6	50	
N#Cc1cccc(-c2nnc(NCCCN3CCN(c4ncccn4)CC3)c3cc4ccccn4c23)c1	1.03	3.35	3	
O=C(c1ccccc1)N1CCN(CCCNc2nnc(-c3cccc(F)c3)c3c2cc2ccccn23)CC1	2.7	22.2	8	
Fc1cccc(-c2nnc(NCCCN3CCN(c4ncccn4)CC3)c3cc4ccccn4c23)c1	2.7	83	29	
Cc1cc2c(NCCCN3CCN(C(=O)c4cnccn4)CC3)nnc(-c3cccc([N+](=O)[O-])c3)c2n1C	0.077	4.44	58	
Cc1cc2c(NCCCN3CCN(C(=O)c4ccccn4)CC3)nnc(-c3cccc([N+](=O)[O-])c3)c2n1C	0.238	11.5	48	
O=C(c1cnccn1)N1CCN(CCCNc2nnc(-c3ccccc3)c3c2cc2ccccn23)CC1	0.041	8.37	205	IC50 [4]: 6.7 µM; IC50 [5]: > 100 µM
Cc1cc2c(NCCCN3CCN(C(=O)c4cccnc4)CC3)nnc(-c3cccc([N+](=O)[O-])c3)c2n1C	0.432	15.3	35	
CCC(=O)N1CCN(CCCNc2nnc(-c3cccc(F)c3)c3c2cc2ccccn23)CC1	4.9	> 100	> 20	
O=C(c1cnccn1)N1CCN(CCCNc2nnc(-c3cccc([N+](=O)[O-])c3)c3c2cc2ccccn23)CC1	0.0056	0.147	26	IC50 [4]: 0.389 µM; IC50 [5]: 4.9 µM; IC50 [6]: > 10 µM; IC50 [7]: > 10 µM; IC50 [8]: > 10 µM; IC50 [9]: > 10 µM; IC50 [10]: > 10 µM; Ratio IC50 [11]: > 5; Ratio IC50 [12]: > 5; inhibition (INH) [13]: Active
